Laboratory results as given in ChEMBL document CHEMBL1255417, “Correlation between in vitro activity of posaconazole and in vivo efficacy against Rhizopus oryzae infection in mice” (Antimicrob Agents Chemother, 2010).
Converted amounts (≈) assume the structure as drawn. The source made the active and inactive calls. The rule behind the calls is not given here.

Experiments:
Rhizopus arrhizus [1] = test: Antifungal activity against drug-susceptible Rhizopus oryzae UTHSC 04-2159 by broth microdilution method; format: functional
How it was run: (§1)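 CLSI broth microdilution for filamentous fungi (M38-A2); MIC recorded in µg/ml against clinical isolates; breakpoints applied at 24 h.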

Rhizopus arrhizus [2] = test: Antifungal activity against drug-susceptible Rhizopus oryzae UTHSC 06-1351 at 5 ug by disk diffusion assay; format: functional; conditions: read-out: DIZ
How it was run: (§2)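 Neo-Sensitabs tablet diffusion on Mueller-Hinton agar, run per the mould guidelines. Tablets are 9 mm in diameter and carry 5 ug posaconazole. The read-out is the inhibition zone diameter in mm.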

Rhizopus arrhizus [3] = test: Antifungal activity against drug-intermediate Rhizopus oryzae UTHSC 03-3165 at 5 ug by disk diffusion assay; format: functional; conditions: read-out: DIZ
How it was run: (§3)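 Neo-Sensitabs tablet diffusion on Mueller-Hinton agar, following the guidelines for molds. Tablets were 9 mm in diameter and held 5 µg of drug. The read-out was inhibition zone diameter in mm.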

Rhizopus arrhizus [4] = test: Antifungal activity against drug-intermediate Rhizopus oryzae UTHSC 04-3109 at 5 ug by disk diffusion assay; format: functional; conditions: read-out: DIZ; how it was run: as §3
Rhizopus arrhizus [5] = test: Antifungal activity against drug-susceptible Rhizopus oryzae UTHSC 03-2970 after 24 to 48 hrs; format: functional
Rhizopus arrhizus [6] = test: Antifungal activity against drug-susceptible Rhizopus oryzae UTHSC 06-1301 at 5 ug by disk diffusion assay; format: functional; conditions: read-out: DIZ; how it was run: as §2
Rhizopus arrhizus [7] = test: Antifungal activity against drug-susceptible Rhizopus oryzae UTHSC 03-511 infected in OF1 mouse assessed as reduction in kidney fungal load at 10-30 mg/kg, po bid; format: functional, organism-based
How it was run: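 Immunosuppressed male OF1 mice (cyclophosphamide 200 mg/kg i.p. plus 5-fluorouracil 150 mg/kg i.v., day −1) infected i.v. with 2 × 10^4 CFU; oral gavage twice daily from 24 h post-challenge; 10 mice/group killed day 4; kidneys homogenized in 2 ml saline, 10-fold dilutions plated on potato dextrose agar, 24 h at 35°C for CFU.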

Rhizopus arrhizus [8] = test: Antifungal activity against drug-susceptible Rhizopus oryzae UTHSC 06-1351 by broth microdilution method; format: functional
How it was run: (§4)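 Posaconazole MIC in ug/ml, determined by broth microdilution following the CLSI guidelines for moulds (M38-A2).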

Rhizopus arrhizus [9] = test: Antifungal activity against drug-susceptible Rhizopus oryzae UTHSC 03-2970 at 5 ug by disk diffusion assay; format: functional; conditions: read-out: DIZ; how it was run: as §3
Rhizopus arrhizus [10] = test: Antifungal activity against drug-susceptible Rhizopus oryzae UTHSC 03-112 by broth microdilution method; format: functional
How it was run: (§5)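 Broth microdilution MIC in µg/ml, run per the CLSI (formerly NCCLS) guideline for filamentous fungi, M38-A2.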

Rhizopus arrhizus [11] = test: Antifungal activity against drug-susceptible Rhizopus oryzae UTHSC 06-4336 at 5 ug by disk diffusion assay; format: functional; conditions: read-out: DIZ; how it was run: as §2
Rhizopus arrhizus [12] = test: Antifungal activity against drug-susceptible Rhizopus oryzae UTHSC 03-299 at 5 ug by disk diffusion assay; format: functional; conditions: read-out: DIZ
How it was run: (§6)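 Neo-Sensitabs tablet diffusion on Mueller-Hinton agar, following guidelines for molds; 9 mm tablets containing 5 µg posaconazole; inhibition zone diameter measured in mm; zone breakpoints applied at 24 h.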

Rhizopus arrhizus [13] = test: Antifungal activity against drug-susceptible Rhizopus oryzae UTHSC 06-3913 after 24 to 48 hrs; format: functional
How it was run: (§7)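 Minimum fungicidal concentration taken from the broth microdilution plates. From each well with complete inhibition (optically clear), 20 ul is plated on potato dextrose agar. Plates are incubated at 35°C for 24 to 48 h. The MFC is the lowest drug concentration giving no growth.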

Rhizopus arrhizus [14] = test: Antifungal activity against drug-susceptible Rhizopus oryzae UTHSC 05-3580 at 5 ug by disk diffusion assay; format: functional; conditions: read-out: DIZ; how it was run: as §2
Rhizopus arrhizus [15] = test: Antifungal activity against drug-susceptible Rhizopus oryzae UTHSC 04-1613 after 24 to 48 hrs; format: functional
How it was run: (§8)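 Minimum fungicidal concentration: 20 µl from each microdilution well showing complete inhibition (optically clear) plated on potato dextrose agar, incubated 35°C for 24 to 48 h; MFC taken as lowest drug concentration giving no growth.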

Rhizopus arrhizus [16] = test: Antifungal activity against drug-susceptible Rhizopus oryzae UTHSC 06-89 infected in OF1 mouse assessed as reduction in kidney fungal load at 10-30 mg/kg, po bid; format: functional, organism-based
Rhizopus arrhizus [17] = test: Antifungal activity against drug-intermediate Rhizopus oryzae UTHSC 05-3032 after 24 to 48 hrs; format: functional
Rhizopus arrhizus [18] = test: Antifungal activity against drug-susceptible Rhizopus oryzae UTHSC 412-546 after 24 to 48 hrs; format: functional
Rhizopus arrhizus [19] = test: Antifungal activity against drug-susceptible Rhizopus oryzae UTHSC 06-3913 by broth microdilution method; format: functional; how it was run: as §4
Rhizopus arrhizus [20] = test: Antifungal activity against drug-susceptible Rhizopus oryzae UTHSC 05-3132 by broth microdilution method; format: functional; how it was run: as §4
Rhizopus arrhizus [21] = test: Antifungal activity against drug-susceptible Rhizopus oryzae UTHSC 02-2882 at 5 ug by disk diffusion assay; format: functional; conditions: read-out: DIZ; how it was run: as §3
Rhizopus arrhizus [22] = test: Antifungal activity against drug-susceptible Rhizopus oryzae UTHSC 03-511 at 5 ug by disk diffusion assay; format: functional; conditions: read-out: DIZ; how it was run: as §6
Rhizopus arrhizus [23] = test: Antifungal activity against drug-susceptible Rhizopus oryzae UTHSC 06-1301 after 24 to 48 hrs; format: functional; how it was run: as §7
Rhizopus arrhizus [24] = test: Antifungal activity against drug-susceptible Rhizopus oryzae UTHSC 2868 by broth microdilution method; format: functional
Rhizopus arrhizus [25] = test: Antifungal activity against drug-susceptible Rhizopus oryzae UTHSC 05-3580 after 24 to 48 hrs; format: functional; how it was run: as §7
Rhizopus arrhizus [26] = test: Antifungal activity against drug-susceptible Rhizopus oryzae UTHSC 05-3111 after 24 to 48 hrs; format: functional; how it was run: as §7
Rhizopus arrhizus [27] = test: Antifungal activity against drug-susceptible Rhizopus oryzae UTHSC 02-2882 by broth microdilution method; format: functional; how it was run: as §5
Rhizopus arrhizus [28] = test: Antifungal activity against drug-susceptible Rhizopus oryzae UTHSC 03-228 after 24 to 48 hrs; format: functional
Rhizopus arrhizus [29] = test: Antifungal activity against drug-susceptible Rhizopus oryzae UTHSC 06-89 infected in OF1 mouse assessed as increase in mouse survival at 20-30 mg/kg, po bid treated 24 hrs after fungal infection; format: functional, organism-based
Rhizopus arrhizus [30] = test: Antifungal activity against drug-susceptible Rhizopus oryzae UTHSC 06-434 by broth microdilution method; format: functional; how it was run: as §4
Rhizopus arrhizus [31] = test: Antifungal activity against drug-susceptible Rhizopus oryzae UTHSC 05-2975 at 5 ug by disk diffusion assay; format: functional; conditions: read-out: DIZ; how it was run: as §2
Rhizopus arrhizus [32] = test: Antifungal activity against drug-susceptible Rhizopus oryzae UTHSC 06-731 at 5 ug by disk diffusion assay; format: functional; conditions: read-out: DIZ
Rhizopus arrhizus [33] = test: Antifungal activity against drug-susceptible Rhizopus oryzae UTHSC 04-1220 by broth microdilution method; format: functional; how it was run: as §1
Rhizopus arrhizus [34] = test: Antifungal activity against drug-susceptible Rhizopus oryzae UTHSC 05-1679 by broth microdilution method; format: functional; how it was run: as §1
Rhizopus arrhizus [35] = test: Antifungal activity against drug-susceptible Rhizopus oryzae UTHSC 05-2447 after 24 to 48 hrs; format: functional; how it was run: as §8
Rhizopus arrhizus [36] = test: Antifungal activity against drug-susceptible Rhizopus oryzae UTHSC 06-4152 by broth microdilution method; format: functional; how it was run: as §4
Rhizopus arrhizus [37] = test: Antifungal activity against drug-susceptible Rhizopus oryzae UTHSC 06-4336 after 24 to 48 hrs; format: functional; how it was run: as §7
Rhizopus arrhizus [38] = test: Antifungal activity against drug-susceptible Rhizopus oryzae UTHSC 06-2457 after 24 to 48 hrs; format: functional; how it was run: as §7
Rhizopus arrhizus [39] = test: Antifungal activity against drug-susceptible Rhizopus oryzae UTHSC 05-2447 by broth microdilution method; format: functional; how it was run: as §1
Rhizopus arrhizus [40] = test: Antifungal activity against drug-intermediate Rhizopus oryzae UTHSC 07-365 by broth microdilution method; format: functional; how it was run: as §5
Rhizopus arrhizus [41] = test: Antifungal activity against drug-intermediate Rhizopus oryzae UTHSC 03-3165 after 24 to 48 hrs; format: functional

`CC[C@@H]([C@H](C)O)n1ncn(-c2ccc(N3CCN(c4ccc(OC[C@@H]5CO[C@@](Cn6cncn6)(c6ccc(F)cc6F)C5)cc4)CC3)cc2)c1=O` [POSACONAZOLE] gave an MIC (Rhizopus arrhizus [1]) of 0.5 µg/mL (≈ 0.713 µM), a zone of inhibition at 5 µg/disc (Rhizopus arrhizus [2]) of 25 mm and a zone of inhibition at 5 µg/disc (Rhizopus arrhizus [3]) of 16 mm. The zone of inhibition at 5 µg/disc (Rhizopus arrhizus [4]) was 14 mm, the MFC (Rhizopus arrhizus [5]) was 4 µg/mL (≈ 5.71 µM) and the zone of inhibition at 5 µg/disc (Rhizopus arrhizus [6]) was 25 mm. The Activity (Rhizopus arrhizus [7]) was “Active”, the MIC (Rhizopus arrhizus [8]) was 0.25 µg/mL (≈ 0.357 µM) and the zone of inhibition at 5 µg/disc (Rhizopus arrhizus [9]) was 20 mm. It also gave an MIC (Rhizopus arrhizus [10]) of 0.5 µg/mL (≈ 0.713 µM), a zone of inhibition at 5 µg/disc (Rhizopus arrhizus [11]) of 20 mm and a zone of inhibition at 5 µg/disc (Rhizopus arrhizus [12]) of 15 mm. For the same compound, the MFC (Rhizopus arrhizus [13]) was 4 µg/mL (≈ 5.71 µM), the zone of inhibition at 5 µg/disc (Rhizopus arrhizus [14]) was 25 mm and the MFC (Rhizopus arrhizus [15]) was 0.5 µg/mL (≈ 0.713 µM). The Activity (Rhizopus arrhizus [16]) was “Active”, the MFC (Rhizopus arrhizus [17]) was greater than 16 µg/mL and the MFC (Rhizopus arrhizus [18]) was 8 µg/mL (≈ 11.4 µM). For the same compound, the MIC (Rhizopus arrhizus [19]) was 0.5 µg/mL (≈ 0.713 µM), the MIC (Rhizopus arrhizus [20]) was 0.5 µg/mL (≈ 0.713 µM) and the zone of inhibition at 5 µg/disc (Rhizopus arrhizus [21]) was 22 mm. The zone of inhibition at 5 µg/disc (Rhizopus arrhizus [22]) was 22 mm, the MFC (Rhizopus arrhizus [23]) was 1 µg/mL (≈ 1.43 µM) and the MIC (Rhizopus arrhizus [24]) was 1 µg/mL (≈ 1.43 µM). The MFC (Rhizopus arrhizus [25]) was 1 µg/mL (≈ 1.43 µM), the MFC (Rhizopus arrhizus [26]) was 2 µg/mL (≈ 2.85 µM) and the MIC (Rhizopus arrhizus [27]) was 0.25 µg/mL (≈ 0.357 µM). The MFC (Rhizopus arrhizus [28]) was 1 µg/mL (≈ 1.43 µM), the Activity (Rhizopus arrhizus [29]) was “Active” and the MIC (Rhizopus arrhizus [30]) was 1 µg/mL (≈ 1.43 µM). For the same compound, the zone of inhibition at 5 µg/disc (Rhizopus arrhizus [31]) was 20 mm, the zone of inhibition at 5 µg/disc (Rhizopus arrhizus [32]) was 17 mm and the MIC (Rhizopus arrhizus [33]) was 0.5 µg/mL (≈ 0.713 µM). It also gave an MIC (Rhizopus arrhizus [34]) of 0.5 µg/mL (≈ 0.713 µM), an MFC (Rhizopus arrhizus [35]) of 1 µg/mL (≈ 1.43 µM) and an MIC (Rhizopus arrhizus [36]) of 0.25 µg/mL (≈ 0.357 µM). The MFC (Rhizopus arrhizus [37]) was 1 µg/mL (≈ 1.43 µM), the MFC (Rhizopus arrhizus [38]) was greater than 16 µg/mL and the MIC (Rhizopus arrhizus [39]) was 1 µg/mL (≈ 1.43 µM). The MIC (Rhizopus arrhizus [40]) was 2 µg/mL (≈ 2.85 µM) and the MFC (Rhizopus arrhizus [41]) was 16 µg/mL (≈ 22.8 µM).
